{
  "source": "the RNAGym collection of RNA variant scans (doi:10.1126/science.aae0568)",
  "parents": {"B1": {"name": "tRNA (parent)", "chain": "GUUCCGUUGGCGUAAUGGUAACGCGUCUCCCUCCUAAGGAGAAGACUGCGGGUUCGAGUCCCGUACGGAACG"}},
  "note": "Fewer inactive variants are shown than the library holds.",
  "data": [
    {"variants_of": "B1", "experiment": "yeast fitness relative to wild type (ratio to wild type); higher = fitter; tRNA-Arg(CCU), competitive growth, 37 C, YPD", "outline": "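Start and end populations of a pooled competition were compared by 100-nucleotide paired-end sequencing of gene amplicons. The Saccharomyces cerevisiae strains carried tRNA-Arg(CCU) gene variants at the native genomic locus, synthesised with a 3% per-site mutation rate at 69 sites, and competed in YPD at 37°C for 24 hours in six parallel replicates. Darwinian fitness relative to wild type was based on the change in genotype frequencies. Genotypes required ≥ 100 starting reads, and estimates < 0.5 were set to 0.5.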", "values": [
      {"variant": "A36G C49U", "yeast fitness": 1.02},
      {"variant": "A36G G56A G58C", "yeast fitness": 0.694},
      {"variant": "A36U C49U C62G", "yeast fitness": "≤ 0.5"},
      {"variant": "A36C G39A A57U", "yeast fitness": "≤ 0.5"},
      {"variant": "A36U C46G C62A", "yeast fitness": "≤ 0.5"},
      {"variant": "U35C G51A", "yeast fitness": 0.731},
      {"variant": "A37C A43C C62U", "yeast fitness": 0.882},
      {"variant": "U35A A42G A43C", "yeast fitness": 0.581},
      {"variant": "U35A C49G C66G", "yeast fitness": "≤ 0.5"},
      {"variant": "A37G C46U U59G", "yeast fitness": 0.508},
      {"variant": "A36G A65G A70G", "yeast fitness": 0.639},
      {"variant": "C34U A69C", "yeast fitness": 0.774},
      {"variant": "U35C A37C G68C A70C", "yeast fitness": 0.913},
      {"variant": "A37C A42C C55U", "yeast fitness": 0.597},
      {"variant": "A37G G44C A57U G68C", "yeast fitness": 0.512},
      {"variant": "G38A A43C A65C", "yeast fitness": "≤ 0.5"},
      {"variant": "A37C C55G G63A", "yeast fitness": "≤ 0.5"},
      {"variant": "C34U A43G C61A", "yeast fitness": "≤ 0.5"},
      {"variant": "A37G G52A C55G", "yeast fitness": 0.516},
      {"variant": "A37C C49U", "yeast fitness": 0.848},
      {"variant": "U35C C61G A69G", "yeast fitness": "≤ 0.5"},
      {"variant": "C34G A45U G50C A57C", "yeast fitness": "≤ 0.5"},
      {"variant": "A37G A40C A43C G67U", "yeast fitness": "≤ 0.5"},
      {"variant": "C34U A40C A42C G48A C61G G67C G68A", "yeast fitness": "≤ 0.5"},
      {"variant": "A37G G58C A69C", "yeast fitness": 0.623},
      {"variant": "A36U A45C G63C", "yeast fitness": 0.614},
      {"variant": "G38C A40C G51C C62U A69U", "yeast fitness": "≤ 0.5"},
      {"variant": "A36C C62G", "yeast fitness": 0.575},
      {"variant": "U35C G44A G48C C55G A69U", "yeast fitness": "≤ 0.5"},
      {"variant": "A36U G48C", "yeast fitness": 0.648},
      {"variant": "A36G A43G A57C A65U", "yeast fitness": "≤ 0.5"},
      {"variant": "A36C U47A G48C U54G A65C", "yeast fitness": 0.6},
      {"variant": "A36U G44C A45U C62U G68A", "yeast fitness": 0.789},
      {"variant": "U35G A42G G56C", "yeast fitness": 0.59},
      {"variant": "G38C A70C", "yeast fitness": 0.738},
      {"variant": "U35A U47C C61G", "yeast fitness": "≤ 0.5"},
      {"variant": "A36C G67A", "yeast fitness": 0.607},
      {"variant": "A37U C49A A65U", "yeast fitness": "≤ 0.5"},
      {"variant": "G38C A43U A45G", "yeast fitness": "≤ 0.5"},
      {"variant": "A36G C49G A70G", "yeast fitness": 0.53},
      {"variant": "A37U C55U C61G A65U", "yeast fitness": "≤ 0.5"},
      {"variant": "U35C A45C C49G", "yeast fitness": 0.562},
      {"variant": "A36C A70U", "yeast fitness": 0.703},
      {"variant": "A36G A42C U47C", "yeast fitness": 0.687},
      {"variant": "C34U G48A C55U", "yeast fitness": 0.638},
      {"variant": "U35C C55A C60U A69U", "yeast fitness": "≤ 0.5"},
      {"variant": "A36G A37U G67A", "yeast fitness": "≤ 0.5"},
      {"variant": "U35C A45C C49G A57U G63A", "yeast fitness": "≤ 0.5"},
      {"variant": "A37U G58A", "yeast fitness": 0.767},
      {"variant": "A36C U47A G48C A57C A65U", "yeast fitness": "≤ 0.5"},
      {"variant": "A37U C55G G68C", "yeast fitness": "≤ 0.5"},
      {"variant": "C34G U47A G67A", "yeast fitness": "≤ 0.5"},
      {"variant": "U35C G48C", "yeast fitness": 0.973},
      {"variant": "C34G G41C C49U", "yeast fitness": 0.684},
      {"variant": "C34G C55G", "yeast fitness": 0.567},
      {"variant": "C34G C49U C66U", "yeast fitness": 0.557},
      {"variant": "A37C A42C C66U", "yeast fitness": 0.712},
      {"variant": "A37C A42U", "yeast fitness": 0.809},
      {"variant": "A37G U59A", "yeast fitness": 0.663},
      {"variant": "A36G A45C C61U", "yeast fitness": 0.76},
      {"variant": "A36U A65U", "yeast fitness": 0.597},
      {"variant": "A36U A65C", "yeast fitness": 0.596},
      {"variant": "A36C C49U C55U", "yeast fitness": 0.643},
      {"variant": "A36C A42G", "yeast fitness": 0.633},
      {"variant": "A36C C55U C60G", "yeast fitness": 0.781},
      {"variant": "U35A A43G U64C", "yeast fitness": "≤ 0.5"},
      {"variant": "C34U C46G C62U", "yeast fitness": 0.549},
      {"variant": "A37G G38C G52A C61U", "yeast fitness": 0.653},
      {"variant": "A37C A40G U47C", "yeast fitness": "≤ 0.5"},
      {"variant": "U35C A45U C49A C66U", "yeast fitness": "≤ 0.5"},
      {"variant": "C34U G38C C55A", "yeast fitness": "≤ 0.5"},
      {"variant": "U35A C62U", "yeast fitness": 0.732},
      {"variant": "A36U G48A G50U A57U", "yeast fitness": "≤ 0.5"},
      {"variant": "G38A U54C A65U", "yeast fitness": 0.581},
      {"variant": "A36G C55G", "yeast fitness": 0.623},
      {"variant": "A36C C49U C55U C60U", "yeast fitness": "≤ 0.5"},
      {"variant": "A36C C49A U64C", "yeast fitness": 0.767},
      {"variant": "G38C C46A C62G C66U", "yeast fitness": "≤ 0.5"},
      {"variant": "A36G U53C", "yeast fitness": 0.724},
      {"variant": "C34G G41C C49U C62A A69C", "yeast fitness": "≤ 0.5"},
      {"variant": "A36C A65U", "yeast fitness": 0.667},
      {"variant": "A36C A65G", "yeast fitness": 0.598},
      {"variant": "U35G G48C C66U", "yeast fitness": "≤ 0.5"}
    ]}
  ]
}
